Consider two compounds from ChEMBL document CHEMBL1821556, “Structure-activity relationships of antitubercular nitroimidazoles. 3. Exploration of the linker and lipophilic tail of ((s)-2-nitro-6,7-dihydro-5H-imidazo[2,1-b][1,3]oxazin-6-yl)-(4-trifluoromethoxybenzyl)amine (6-amino PA-824)” (J Med Chem, 2011).

The nature of data set [1]: Solubility of the compound. The format is physicochemical. An outline of the steps:
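Solubility was measured in buffer at pH 6.8 and reported in μg/mL.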

Data set [2] relates to Mycobacterium tuberculosis. Description: Bactericidal activity against Mycobacterium tuberculosis assessed as minimum concentration required for anaerobicidal activity. Type of data set: functional. A digest of the protocol: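 Minimum anaerobicidal concentration (μM) against non-replicating Mtb. Run multiple times in two independent laboratories, with discrepant results repeated until concordant. Values are averages of multiple measurements ± SD.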

The subject of data set [3] is Liver. Put plainly: Half life in mouse liver microsome at 5 mg/kg, iv after 24 hrs by LC/MS/MS analysis. The following applies: microsomes. Type of data set: ADME.
The nature of data set [4]: Elimination half life in mouse at 5 mg/kg, iv by LC/MS/MS analysis. Type of data set: ADME, organism-based. More on the design: dose 5 mg/kg, route intravenous. The following applies: in vivo, read-out: beta t1/2 (converted). An outline of the steps: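 Single intravenous dose of 5mg/kg, using the supernatant of a centrifuged formulation. Blood was sampled at time points from 1min to 24h after dosing. Plasma was extracted and analysed by LC/MS/MS. Pharmacokinetic parameters, including elimination half-life, came from non-compartmental analysis.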

The test system of data set [5] is Mycobacterium tuberculosis. Description: Antitubercular activity against Mycobacterium tuberculosis. Type of data set: functional. A digest of the protocol: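 Whole-cell assay against replicating Mtb, scored as MIC99 in μM. Run multiple times in two independent laboratories, with discrepant results repeated until concordant. Values are averages of multiple measurements ± SD.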

Data set [6] concerns Liver. Description: Intrinsic clearance in mouse liver microsome at 5 mg/kg, iv after 24 hrs by LC/MS/MS analysis. Type of data set: ADME. The following applies: microsomes.

≈ marks a conversion by molar mass, not a printed value.

For the compound `CCC(=O)N(Cc1ccc(OC(F)(F)F)cc1)[C@@H]1COc2nc([N+](=O)[O-])cn2C1`, the solubility entry in data set [1] is reported as “Insoluble”.

For `O=[N+]([O-])c1cn2c(n1)OC[C@@H](NCc1ccc(OC(F)(F)F)c(O)c1)C2`, the Activity in data set [2] is 7.5 µM. The compound further gave a t1/2 in the data set with Liver [3] of 22.4 min. Moreover, the half-life in data set [4] was 24 min. In data set [5], this compound yielded an MIC99 of 0.16 µM (≈ 0.0599 µg/mL). This compound also returned a CL in the data set on Liver [6] of 61.9 µL/min/mg.
